Test results from ChEMBL document CHEMBL3352121, “Modulation of Activity Profiles for Largazole-Based HDAC Inhibitors through Alteration of Prodrug Properties” (ACS Med Chem Lett, 2014).

Columns and labels:
Histone deacetylase 3 = Histone deacetylase 3 (Homo sapiens, UniProt O15379); test: Inhibition of HDAC3 (unknown origin) incubated for 30 mins in presence of BSA and DTT by fluorescence assay
Summary of the method: (§1)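 Purified HDAC isoforms were tested up to a maximum of 1 μM. IC50 values are averages of duplicate experiments. Disulfide compounds were pretreated with DTT to reduce the disulfide bond.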

[1] = Antiproliferative activity against human HCT116 cells after 48 hrs in presence of DTT by MTT assay; assay type: functional, cell-based; conditions: HCT-116, 48 h
Summary of the method: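 Disulfide compounds were pretreated with DTT to reduce the disulfide bond before testing.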

[2] = molecular target: T1, Protein deacetylase HDAC6 (Homo sapiens, UniProt Q9UBN7); test: Inhibition of HDAC6 (unknown origin) incubated for 30 mins in presence of BSA and DTT by fluorescence assay; summary of the method: as §1
T1 sequence (Q9UBN7 whole entry): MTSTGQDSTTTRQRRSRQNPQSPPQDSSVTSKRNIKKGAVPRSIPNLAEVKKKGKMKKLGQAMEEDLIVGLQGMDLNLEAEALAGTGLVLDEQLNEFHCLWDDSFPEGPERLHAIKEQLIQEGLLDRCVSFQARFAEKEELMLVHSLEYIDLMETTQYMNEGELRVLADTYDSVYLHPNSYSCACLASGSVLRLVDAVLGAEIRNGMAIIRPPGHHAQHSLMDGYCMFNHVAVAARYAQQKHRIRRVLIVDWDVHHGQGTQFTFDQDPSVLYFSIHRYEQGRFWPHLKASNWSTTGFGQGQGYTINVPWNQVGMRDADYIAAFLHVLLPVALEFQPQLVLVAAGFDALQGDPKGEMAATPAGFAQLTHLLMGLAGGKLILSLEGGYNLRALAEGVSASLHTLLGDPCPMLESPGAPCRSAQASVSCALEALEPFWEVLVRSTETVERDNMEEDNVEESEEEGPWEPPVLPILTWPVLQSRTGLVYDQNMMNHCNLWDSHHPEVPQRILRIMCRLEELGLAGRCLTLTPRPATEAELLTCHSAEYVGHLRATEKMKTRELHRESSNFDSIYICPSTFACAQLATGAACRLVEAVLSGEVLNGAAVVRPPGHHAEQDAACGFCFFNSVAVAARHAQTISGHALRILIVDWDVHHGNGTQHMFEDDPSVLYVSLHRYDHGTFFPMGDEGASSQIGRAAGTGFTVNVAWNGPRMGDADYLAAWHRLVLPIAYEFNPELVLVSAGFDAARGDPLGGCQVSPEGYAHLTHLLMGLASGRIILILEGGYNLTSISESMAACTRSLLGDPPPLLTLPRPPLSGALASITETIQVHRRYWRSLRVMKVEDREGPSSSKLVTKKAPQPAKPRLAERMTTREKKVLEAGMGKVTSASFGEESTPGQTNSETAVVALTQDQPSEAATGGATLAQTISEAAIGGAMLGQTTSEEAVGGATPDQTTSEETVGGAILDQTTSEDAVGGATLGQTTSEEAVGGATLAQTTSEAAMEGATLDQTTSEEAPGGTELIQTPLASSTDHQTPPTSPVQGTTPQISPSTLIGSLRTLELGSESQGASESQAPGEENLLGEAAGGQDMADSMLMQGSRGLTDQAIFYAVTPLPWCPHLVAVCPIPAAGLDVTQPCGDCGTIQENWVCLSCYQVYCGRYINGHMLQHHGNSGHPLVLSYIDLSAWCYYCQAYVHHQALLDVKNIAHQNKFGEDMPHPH

[3] = molecular target: T2, Histone deacetylase 7 (Homo sapiens) (UniProt Q8WUI4); test: Inhibition of HDAC7 (unknown origin) at 1 uM incubated for 30 mins in presence of BSA and DTT by fluorescence assay; summary of the method: as §1
T2 sequence (whole entry): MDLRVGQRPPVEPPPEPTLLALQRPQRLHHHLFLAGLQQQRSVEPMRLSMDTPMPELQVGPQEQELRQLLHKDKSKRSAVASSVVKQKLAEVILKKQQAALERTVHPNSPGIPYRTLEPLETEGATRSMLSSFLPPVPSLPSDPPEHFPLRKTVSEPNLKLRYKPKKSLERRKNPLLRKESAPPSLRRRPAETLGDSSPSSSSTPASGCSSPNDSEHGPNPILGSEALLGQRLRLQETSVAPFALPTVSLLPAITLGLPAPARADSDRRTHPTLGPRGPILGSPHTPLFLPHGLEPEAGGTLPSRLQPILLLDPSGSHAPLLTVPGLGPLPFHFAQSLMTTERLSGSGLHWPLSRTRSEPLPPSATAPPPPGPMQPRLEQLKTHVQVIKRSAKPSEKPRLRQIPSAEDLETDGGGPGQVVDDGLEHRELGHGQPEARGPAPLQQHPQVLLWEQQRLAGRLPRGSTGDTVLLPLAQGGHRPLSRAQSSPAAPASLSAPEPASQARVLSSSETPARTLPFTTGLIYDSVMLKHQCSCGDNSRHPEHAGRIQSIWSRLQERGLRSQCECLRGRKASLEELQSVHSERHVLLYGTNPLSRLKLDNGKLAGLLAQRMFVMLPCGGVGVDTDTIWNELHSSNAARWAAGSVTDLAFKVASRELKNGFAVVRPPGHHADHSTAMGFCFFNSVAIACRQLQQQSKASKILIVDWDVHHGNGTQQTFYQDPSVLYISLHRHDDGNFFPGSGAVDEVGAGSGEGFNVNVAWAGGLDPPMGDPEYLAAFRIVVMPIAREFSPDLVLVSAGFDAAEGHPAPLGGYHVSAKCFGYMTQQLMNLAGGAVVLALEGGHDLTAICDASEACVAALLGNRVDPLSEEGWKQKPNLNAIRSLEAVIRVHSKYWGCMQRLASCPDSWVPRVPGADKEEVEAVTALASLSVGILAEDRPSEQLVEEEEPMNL

[4] = molecular target: Histone deacetylase (Homo sapiens) (UniProt Q13547+O15379+Q9UBN7+Q92769+Q9UQL6+Q8WUI4+Q9BY41+Q96DB2+P56524+Q9UKV0+Q969S8); test: Inhibition of HDAC in human HCT116 cells assessed as increase in histone H3 (Lys9/14) hyperacetylation after 8 to 24 hrs by immunoblotting method; assay type: cell-based; conditions: HCT-116
Summary of the method: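 HCT116 cells were treated across a dose range. Cellular HDAC inhibition was read as histone H3 (Lys9/14) hyperacetylation by immunoblot at 8 and 24 h post-treatment.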

Histone deacetylase 11 = molecular target: T3, Histone deacetylase 11 (Homo sapiens, UniProt Q96DB2); test: Inhibition of HDAC11 (unknown origin) incubated for 3 hrs in presence of BSA and DTT by fluorescence assay; summary of the method: as §1
T3 sequence (Q96DB2 whole entry): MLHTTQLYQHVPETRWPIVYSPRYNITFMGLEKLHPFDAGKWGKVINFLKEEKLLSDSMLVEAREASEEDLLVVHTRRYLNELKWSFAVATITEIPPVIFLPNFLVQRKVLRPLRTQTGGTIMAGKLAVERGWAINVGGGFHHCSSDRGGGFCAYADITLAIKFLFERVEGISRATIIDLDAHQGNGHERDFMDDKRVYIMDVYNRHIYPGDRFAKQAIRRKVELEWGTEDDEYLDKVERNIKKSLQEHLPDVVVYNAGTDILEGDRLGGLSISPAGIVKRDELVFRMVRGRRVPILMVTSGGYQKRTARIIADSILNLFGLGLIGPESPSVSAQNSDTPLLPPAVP

Histone deacetylase 3, sequence (O15379 whole entry, canonical isoform): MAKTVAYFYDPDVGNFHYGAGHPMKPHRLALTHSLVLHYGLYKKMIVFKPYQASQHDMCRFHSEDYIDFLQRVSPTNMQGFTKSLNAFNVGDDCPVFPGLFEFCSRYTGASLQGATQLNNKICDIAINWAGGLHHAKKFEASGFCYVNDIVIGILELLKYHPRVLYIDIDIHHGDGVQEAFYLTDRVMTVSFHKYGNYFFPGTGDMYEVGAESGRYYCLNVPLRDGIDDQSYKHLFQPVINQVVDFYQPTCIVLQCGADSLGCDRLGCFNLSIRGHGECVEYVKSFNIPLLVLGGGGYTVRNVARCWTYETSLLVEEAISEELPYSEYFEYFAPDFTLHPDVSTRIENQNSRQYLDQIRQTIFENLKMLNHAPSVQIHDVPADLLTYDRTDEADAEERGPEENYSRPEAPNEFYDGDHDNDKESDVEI

| SMILES | IC50 (Histone deacetylase 3) [nM] | IC50 [1] [nM] | IC50 [2] [nM] | inhibition [3] [%] | inhibition [4] | IC50 (Histone deacetylase 11) [nM] |
| --- | --- | --- | --- | --- | --- | --- |
| CC(C)[C@@H]1NC(=O)[C@]2(C)CSC(=N2)c2csc(n2)CNC(=O)C[C@@H](/C=C/CCSSC[C@H](NC(=O)OC(C)(C)C)C(=O)OC(C)(C)C)OC1=O | 0.6 | 13 | 135 | < 20 | Dose-dependent effect | 0.2 |
| CC(C)[C@@H]1NC(=O)[C@]2(C)CSC(=N2)c2csc(n2)CNC(=O)C[C@@H](/C=C/CCSSCC/C=C/[C@@H]2CC(=O)NCc3nc(cs3)C3=N[C@@](C)(CS3)C(=O)N[C@@H](C(C)C)C(=O)O2)OC1=O | 0.3 | 12 | 61 | < 20 | Dose-dependent effect | 0.1 |
